# Tests used:
# TcdBHV [1] = experiment: In vitro TcdB autoprocessing assay; type: biochemical, Clostridium difficile BI17
# TcdBHIST [2] = molecular target: T1, TcdBHIST (Clostridioides difficile, UniProt P18177); experiment: In vitro TcdB autoprocessing assay; type: biochemical, Clostridium difficile 10463
# TcdBHV [3] = experiment: AWP19 probe labeling of TcdB; type: biochemical, Clostridium difficile BI17; settings: 1 h IP6, then AWP19 in 10-fold molar excess
# TcdBHIST [4] = molecular target: T1, TcdBHIST; experiment: AWP19 probe labeling of TcdB; type: biochemical, Clostridium difficile 10463; settings: 1 h IP6, then AWP19 in 10-fold molar excess
# TcdBHV [5] = experiment: In vitro inhibition of IP6-induced processing with Ac-GSL-AOMK; type: biochemical, Clostridium difficile BI17
# [6] = system: TcdBHV treated CHO-K1 cells; experiment: Inactivation of TcdB in cell culture; type: cell-based; settings: TcdBHV pre-incubated with 100 µM inhibitor; 24 hrs
# Outline: (§1)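 CHO-K1 cells were seeded at 1–2 × 10^4 cells/well in F12-K medium with 10% FBS. Toxin at 0.037, 0.37 or 3.7 pM was preincubated for 30 min in F12-K medium with 100 µM of the CPD inhibitor Ac-GSL-AOMK, then added to wells in triplicate. Cells were kept 24 h at 37°C, 6% CO₂, and viability was read by CCK-8.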
# [7] = system: TcdBHIST treated CHO-K1 cells; experiment: Inactivation of TcdB in cell culture; type: cell-based; settings: TcdBHIST pre-incubated with 100 µM inhibitor; 24 hrs
# Outline: as §1
# TcdBHIST [8] = molecular target: T1, TcdBHIST
# [9] = up to 100 µM inhibitor, 25 µM IP6, 3 independent experiments
# T1 sequence (P18177 whole entry): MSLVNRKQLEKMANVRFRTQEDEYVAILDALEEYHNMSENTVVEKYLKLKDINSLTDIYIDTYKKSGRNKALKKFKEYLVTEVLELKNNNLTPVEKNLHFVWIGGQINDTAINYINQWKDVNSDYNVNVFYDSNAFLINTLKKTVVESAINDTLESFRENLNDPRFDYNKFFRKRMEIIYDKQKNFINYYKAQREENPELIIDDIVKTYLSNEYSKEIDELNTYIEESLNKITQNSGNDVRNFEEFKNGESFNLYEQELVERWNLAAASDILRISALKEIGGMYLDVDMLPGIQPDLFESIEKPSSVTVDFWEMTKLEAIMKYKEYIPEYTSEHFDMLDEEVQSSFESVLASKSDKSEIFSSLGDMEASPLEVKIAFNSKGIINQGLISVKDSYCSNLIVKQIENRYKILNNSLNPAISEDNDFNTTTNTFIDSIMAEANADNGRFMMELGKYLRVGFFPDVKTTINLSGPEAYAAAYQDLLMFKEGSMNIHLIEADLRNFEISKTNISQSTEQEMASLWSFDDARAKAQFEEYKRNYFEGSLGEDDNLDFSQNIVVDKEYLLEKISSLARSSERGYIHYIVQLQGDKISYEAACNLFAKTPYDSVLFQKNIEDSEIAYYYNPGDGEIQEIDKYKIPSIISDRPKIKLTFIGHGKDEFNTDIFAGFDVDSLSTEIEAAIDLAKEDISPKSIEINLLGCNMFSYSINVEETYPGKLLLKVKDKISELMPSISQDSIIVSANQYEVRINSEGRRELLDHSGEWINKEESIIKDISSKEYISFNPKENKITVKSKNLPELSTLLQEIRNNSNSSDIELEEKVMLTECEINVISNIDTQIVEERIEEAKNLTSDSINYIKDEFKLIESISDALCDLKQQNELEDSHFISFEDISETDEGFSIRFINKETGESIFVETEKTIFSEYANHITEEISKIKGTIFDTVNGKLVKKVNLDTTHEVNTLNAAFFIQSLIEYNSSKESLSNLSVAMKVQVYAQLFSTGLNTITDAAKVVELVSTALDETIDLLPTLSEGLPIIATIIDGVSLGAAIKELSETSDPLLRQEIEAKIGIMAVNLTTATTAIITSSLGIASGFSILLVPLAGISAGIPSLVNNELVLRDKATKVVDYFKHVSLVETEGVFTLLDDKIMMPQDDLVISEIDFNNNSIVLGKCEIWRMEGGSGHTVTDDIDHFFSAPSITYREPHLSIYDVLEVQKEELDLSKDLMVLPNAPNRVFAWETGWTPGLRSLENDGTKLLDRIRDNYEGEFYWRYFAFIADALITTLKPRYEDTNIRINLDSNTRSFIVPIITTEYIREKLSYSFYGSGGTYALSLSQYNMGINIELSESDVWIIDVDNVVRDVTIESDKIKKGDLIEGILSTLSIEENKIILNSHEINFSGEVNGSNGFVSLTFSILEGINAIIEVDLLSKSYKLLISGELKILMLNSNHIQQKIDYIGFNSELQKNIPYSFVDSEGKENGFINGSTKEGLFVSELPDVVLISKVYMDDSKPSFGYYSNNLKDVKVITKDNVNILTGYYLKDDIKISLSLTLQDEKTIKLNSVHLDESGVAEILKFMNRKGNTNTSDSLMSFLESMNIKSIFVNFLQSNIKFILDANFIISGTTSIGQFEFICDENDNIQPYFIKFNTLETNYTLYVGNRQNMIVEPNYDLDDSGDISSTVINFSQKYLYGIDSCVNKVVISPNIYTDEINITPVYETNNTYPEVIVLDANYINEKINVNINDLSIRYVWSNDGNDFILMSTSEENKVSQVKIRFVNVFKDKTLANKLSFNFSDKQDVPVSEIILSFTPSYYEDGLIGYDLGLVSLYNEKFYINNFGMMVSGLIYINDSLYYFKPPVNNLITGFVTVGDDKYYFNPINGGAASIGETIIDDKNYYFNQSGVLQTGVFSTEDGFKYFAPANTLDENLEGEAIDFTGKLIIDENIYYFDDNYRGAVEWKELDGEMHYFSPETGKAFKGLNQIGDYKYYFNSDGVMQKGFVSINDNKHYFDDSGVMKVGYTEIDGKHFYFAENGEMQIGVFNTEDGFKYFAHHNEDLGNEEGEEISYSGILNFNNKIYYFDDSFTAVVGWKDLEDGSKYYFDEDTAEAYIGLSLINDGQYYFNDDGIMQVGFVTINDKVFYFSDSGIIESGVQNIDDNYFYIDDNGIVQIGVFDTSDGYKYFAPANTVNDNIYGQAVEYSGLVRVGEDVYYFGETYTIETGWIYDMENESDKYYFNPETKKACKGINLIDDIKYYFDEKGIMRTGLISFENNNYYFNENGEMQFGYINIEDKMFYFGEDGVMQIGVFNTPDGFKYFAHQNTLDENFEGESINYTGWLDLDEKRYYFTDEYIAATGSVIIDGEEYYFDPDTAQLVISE
compound,measurement,setting,value
"O[C@@H](CS)[C@@H](O)CS (racemic) [DTT, Dithiothreitol]",time to maximum activation,TcdBHV [1]; 5 mM DTT in place of IP6,approximately 1 h
same,time to activation of processing,"TcdBHV [1]; 5 mM DTT in place of IP6, 90 min time-course",≤ 15 min
same,activation of processing,"TcdBHIST [2]; 5 mM DTT, 90 min time-course",just slightly above the level of detection
"O=P(O)(O)OC1C(OP(=O)(O)O)C(OP(=O)(O)O)C(OP(=O)(O)O)C(OP(=O)(O)O)C1OP(=O)(O)O (centres unmarked) [IP6, inositol hexakisphosphate]",time to half-maximal level of proteolysis,TcdBHV [1]; 100 µM IP6,≤ 2 min
same,percent cleavage (autoprocessing),"TcdBHV [1]; 100 µM IP6, within the first hour",~80%
same,time to half-maximal level of proteolysis,TcdBHIST [2]; 100 µM IP6,≤ 2 min
same,maximal processing,"TcdBHIST [2]; 100 µM IP6, up to 60 min",under 60%
same,IP6 concentration at which AWP19-labeled toxin could be detected,TcdBHV [3],5 µM
same,IP6 concentration at which AWP19-labeled toxin could be detected,TcdBHIST [4],5 µM
Ac-GSL-AOMK,concentration at which inhibition of IP6-induced processing was detectable,TcdBHV [5]; 25 µM IP6,around 12.5 µM
same,effect of inhibitor without IP6,TcdBHV [5]; no IP6 (data not shown),no effect
same,maximum percent inhibition of processing,TcdBHV [5]; [9],around 60%
same,protection of CHO cells from toxin,[6],not as functional
same,protection of CHO cells from toxin,[7],provided protection
same,concentration at which inhibition of IP6-induced processing was detectable,TcdBHIST [8]; 25 µM IP6,around 12.5 µM
same,effect of inhibitor without IP6,TcdBHIST [8]; no IP6 (data not shown),no effect
same,percent of proteolysis blocked,TcdBHIST [8]; [9],~100%

# Reference: article PMC3313004 (Molecular Microbiology, 2012)
